Series [1] is described as follows: Stability in mouse liver microsomes assessed as compound remaining after 30 mins. The conditions noted are these: read-out: Stability. The series is classed as ADME, Microsome. Summed up: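 Mouse liver microsomes, 30-min incubation. Result expressed as percent of parent remaining.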
Background: Liver microsomes are a subcellular fraction often used to study metabolism.

Series [2] deals with T1, Fatty acid synthase (Homo sapiens, UniProt P49327). Nature of the series: Inhibition of full length recombinant human FASN using acetyl-CoA/malonyl-CoA as substrate preincubated for 60 mins followed by substrate addition and measured after 90 mins in presence of NADPH. The essentials:
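Full-length recombinant human FASN. CoA released is detected as a fluorescent conjugate with the coumarin maleimide CPM. IC50 is the mean of at least two separate runs.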

Series [3] can be described thus: Kinetic solubility of compound at pH 7.4. The series is classed as physicochemical. The settings on record: buffer, read-out: Kinetic_solubility. Summed up: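 Kinetic solubility measured at pH 7.4.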
The target in series [4] is T1, Fatty acid synthase. Nature of the series: Inhibition of FASN in human BT474 cells preincubated for 1 hr followed by [14C]-acetate addition and measured after 4 hrs by scintillation counting assay. It counts as cell-based. The essentials:
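BT474 breast cancer cells given 14C-acetate, which cellular FASN incorporates via acetyl-CoA into newly made radiolabeled palmitate. IC50 for blocking this incorporation is the mean of at least two separate runs.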

A further series deals with PC-3. Nature of the series: Antiproliferative activity against human PC3 cells after 96 hrs by MTT assay. It counts as functional, cell-based. The settings on record: PC-3, 96 h. The essentials: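 PC3 prostate cancer cells grown in medium with 10% lipid-reduced serum, a condition in which growth depends on de novo lipogenesis, in the presence of inhibitor. Antiproliferative IC50 reported as the mean of at least two separate runs.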
A general note: Tetrazolium assays rely on reduction of a dye to a coloured formazan, in cell work by metabolically active cells.

A short description of series [5]: Stability in mouse hepatocytes after 1 hr. The series is classed as ADME, cell-based, Hepatocyte. The conditions noted are these: read-out: Stability.
The nature of series [6]: Stability in mouse liver S9 fraction after 1 hr. The series is classed as ADME, subcellular. The conditions noted are these: read-out: Stability.
Series [7] in a line: AUC in mouse at mg/kg, po. It counts as ADME, organism-based. The settings on record: in vivo. Also on record: concentration or dose not given beside the values. The essentials: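 Mouse oral PK study at 5 mg/kg p.o., with plasma exposure taken as AUC0-8h.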
The nature of series [8]: Oral bioavailability in Balb/c nude mouse at 5 mg/kg. It counts as ADME, organism-based. The conditions noted are these: in vivo. The essentials:
(§1)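 Female Balb/c nude mice (n=6) dosed orally at 5 mg/kg in PEG400/ethanol (9:1). Exposure measured over 8 h, giving Tmax, Cmax, AUC0-8h and %F.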

A short description of series [9]: Tmax in Sprague-Dawley rat at 5 mg/kg, po. The series is classed as ADME, organism-based. The settings on record: in vivo. Summed up:
(§2)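 Male Sprague-Dawley rats (n=3) given a single oral 5 mg/kg dose in PEG400/ethanol (9:1). Plasma followed over 24 h to give Tmax, Cmax, AUC0-24h and oral bioavailability (%F).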

Series [10] can be described thus: AUC (0 to 24 hrs) in Sprague-Dawley rat at 5 mg/kg, po. It counts as ADME, organism-based. Also on record: dose 5 mg/kg, time < 24 hr, route oral. The settings on record: in vivo. Summed up:
as §2

For series [11], the system named is MV4-11. As to the kind of experiment: Antitumor activity against human MV4-11 cells xenografted in Harlan nude mouse assessed as tumor growth inhibition at 50 mg/kg, po administered twice daily for 16 days and measured 4 hrs post last dose. The series is classed as functional. The conditions noted are these: MV4-11, po, read-out: TGI. Summed up: (§3)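 Mice carrying subcutaneous MV-411 xenografts were randomized at […] tumor size into four groups (n=4). Groups received vehicle (PEG400/ethanol 9:1 v/v) or 5, 25 or 50 mg/kg twice daily. Tumors were taken 4 h after the last dose for malonyl-CoA measurement by LC-MS (one-way ANOVA vs vehicle). Tumor growth inhibition was assessed vs vehicle after 16 days.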
Background: In xenograft studies the graft and the host belong to different species.

Series [12] can be described thus: Toxicity in Balb/c nude mouse at 5 mg/kg, po administered as single dose. It counts as organism-based. The conditions noted are these: in vivo. The essentials:
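Female Balb/c nude mice observed for acute toxicity after a single oral 5 mg/kg dose.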

Series [13] deals with MV4-11. Nature of the series: Antitumor activity against human MV4-11 cells xenografted in Harlan nude mouse assessed as tumor growth inhibition at 25 mg/kg, po administered twice daily for 16 days and measured 4 hrs post last dose. The settings on record: MV4-11, po, read-out: TGI. It counts as functional. Summed up:
as §3

For another series, the system named is Mus musculus. Nature of the series: In vivo inhibition of FASN in Harlan nude mouse xenografted with human MV411 cells assessed as increase in malonyl-CoA levels in tumors administered orally twice daily for 16 days and measured 4 hrs post last dose by LC-MS analysis. It counts as functional, organism-based. Summed up: as §3
Series [14] in a line: Tmax in Balb/c nude mouse at 5 mg/kg, po. It counts as ADME, organism-based. The settings on record: in vivo. Summed up:
as §1

Series [15] is described as follows: Oral bioavailability in Sprague-Dawley rat at 5 mg/kg. It counts as ADME, organism-based. The settings on record: in vivo. The essentials:
as §2

Series [16] in a line: Cmax in Balb/c nude mouse at 5 mg/kg, po. The series is classed as ADME, organism-based. Also on record: dose 5 mg/kg, route oral. The conditions noted are these: in vivo. The essentials:
as §1

Series [17] in a line: AUC (0 to 8 hrs) in Balb/c nude mouse at 5 mg/kg, po. Also on record: time < 8 hr, dose 5 mg/kg, route oral. The conditions noted are these: in vivo. The series is classed as ADME, organism-based. The essentials:
as §1

A short description of series [18]: Cmax in Sprague-Dawley rat at 5 mg/kg, po. The series is classed as ADME, organism-based. Also on record: dose 5 mg/kg, route oral. The settings on record: in vivo. The essentials: as §2
Series [19] deals with MV4-11. As to the kind of experiment: Antiproliferative activity against human MV4-11 cells after 96 hrs by CellTiter-Glo reagent-based assay. The series is classed as functional, cell-based. The settings on record: MV4-11, 96 h. Summed up: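 Antiproliferative activity measured in MV-411 cells. IC50 reported as the mean of at least two separate assay runs.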

≈ marks a conversion by molar mass, not a printed value. Where only a bound is given, the exact number is not on record here.

T1 sequence (P49327 whole entry): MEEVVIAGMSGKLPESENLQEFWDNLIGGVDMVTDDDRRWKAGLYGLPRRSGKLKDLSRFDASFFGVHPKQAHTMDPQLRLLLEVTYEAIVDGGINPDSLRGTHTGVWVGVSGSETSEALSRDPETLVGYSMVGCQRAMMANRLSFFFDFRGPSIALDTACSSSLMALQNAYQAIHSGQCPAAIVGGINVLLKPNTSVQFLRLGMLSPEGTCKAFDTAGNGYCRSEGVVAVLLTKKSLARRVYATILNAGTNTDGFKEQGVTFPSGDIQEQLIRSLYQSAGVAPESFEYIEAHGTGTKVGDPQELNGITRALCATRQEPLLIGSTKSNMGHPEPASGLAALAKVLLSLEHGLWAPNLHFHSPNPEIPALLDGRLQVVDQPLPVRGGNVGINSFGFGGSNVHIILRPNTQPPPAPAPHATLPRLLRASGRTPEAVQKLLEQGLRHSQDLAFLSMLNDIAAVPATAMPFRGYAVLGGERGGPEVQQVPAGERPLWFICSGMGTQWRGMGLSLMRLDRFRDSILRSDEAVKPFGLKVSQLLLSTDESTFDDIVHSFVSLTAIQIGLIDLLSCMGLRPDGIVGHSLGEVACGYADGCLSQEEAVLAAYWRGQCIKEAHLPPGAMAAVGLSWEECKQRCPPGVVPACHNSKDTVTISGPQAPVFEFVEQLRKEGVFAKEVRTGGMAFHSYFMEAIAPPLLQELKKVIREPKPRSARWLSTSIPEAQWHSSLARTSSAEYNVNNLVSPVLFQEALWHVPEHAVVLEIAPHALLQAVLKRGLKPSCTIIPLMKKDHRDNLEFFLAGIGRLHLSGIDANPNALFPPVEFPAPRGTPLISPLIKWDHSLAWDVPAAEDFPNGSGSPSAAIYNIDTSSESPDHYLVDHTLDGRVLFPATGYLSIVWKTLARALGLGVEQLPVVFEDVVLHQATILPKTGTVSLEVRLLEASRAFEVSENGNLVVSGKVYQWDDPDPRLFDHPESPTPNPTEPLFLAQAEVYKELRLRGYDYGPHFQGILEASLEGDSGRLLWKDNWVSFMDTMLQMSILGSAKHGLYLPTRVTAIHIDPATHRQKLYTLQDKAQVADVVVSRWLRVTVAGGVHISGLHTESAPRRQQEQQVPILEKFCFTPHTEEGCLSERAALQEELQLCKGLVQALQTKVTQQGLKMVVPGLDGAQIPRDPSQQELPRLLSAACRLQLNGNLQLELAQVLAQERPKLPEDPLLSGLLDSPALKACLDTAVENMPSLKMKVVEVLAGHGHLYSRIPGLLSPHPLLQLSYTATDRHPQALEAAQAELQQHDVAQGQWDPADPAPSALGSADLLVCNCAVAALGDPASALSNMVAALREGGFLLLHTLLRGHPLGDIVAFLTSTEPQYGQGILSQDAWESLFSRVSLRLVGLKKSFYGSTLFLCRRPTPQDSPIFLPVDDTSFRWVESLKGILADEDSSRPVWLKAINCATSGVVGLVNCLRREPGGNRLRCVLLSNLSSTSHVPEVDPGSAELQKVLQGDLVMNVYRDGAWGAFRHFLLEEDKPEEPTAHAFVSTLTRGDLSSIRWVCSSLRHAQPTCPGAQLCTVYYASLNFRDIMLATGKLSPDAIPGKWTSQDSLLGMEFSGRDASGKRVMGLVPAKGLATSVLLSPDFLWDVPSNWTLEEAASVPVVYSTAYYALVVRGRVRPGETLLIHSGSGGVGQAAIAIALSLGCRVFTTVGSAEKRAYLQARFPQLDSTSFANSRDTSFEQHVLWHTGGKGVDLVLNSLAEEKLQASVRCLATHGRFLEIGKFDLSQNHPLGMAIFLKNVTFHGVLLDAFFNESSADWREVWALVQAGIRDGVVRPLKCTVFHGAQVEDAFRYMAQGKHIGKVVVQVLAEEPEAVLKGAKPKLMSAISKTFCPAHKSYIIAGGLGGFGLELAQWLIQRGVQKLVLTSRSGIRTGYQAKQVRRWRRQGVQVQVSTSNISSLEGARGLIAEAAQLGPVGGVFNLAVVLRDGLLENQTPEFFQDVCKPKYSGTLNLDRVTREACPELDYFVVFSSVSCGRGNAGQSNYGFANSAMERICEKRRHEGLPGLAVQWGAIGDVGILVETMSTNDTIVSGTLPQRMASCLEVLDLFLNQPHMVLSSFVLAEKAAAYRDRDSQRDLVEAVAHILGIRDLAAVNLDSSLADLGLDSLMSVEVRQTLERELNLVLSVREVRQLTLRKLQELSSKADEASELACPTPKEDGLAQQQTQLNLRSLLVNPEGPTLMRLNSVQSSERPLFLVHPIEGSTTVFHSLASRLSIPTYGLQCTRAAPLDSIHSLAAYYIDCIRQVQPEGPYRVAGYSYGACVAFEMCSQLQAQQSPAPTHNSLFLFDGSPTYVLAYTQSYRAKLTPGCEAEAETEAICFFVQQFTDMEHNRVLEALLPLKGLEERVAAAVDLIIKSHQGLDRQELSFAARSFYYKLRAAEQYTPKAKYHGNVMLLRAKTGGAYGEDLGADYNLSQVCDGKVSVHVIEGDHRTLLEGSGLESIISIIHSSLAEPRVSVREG

For the compound `O=C(c1ccc(-c2ccc3scnc3c2)cc1)N1CCN(C(=O)C2(O)CC2)CC1`, the remaining at 0.5 h in [1] is 88%. Also, the IC50 (commonly the concentration that gives 50% inhibition) on Fatty acid synthase [2] amounted to 32 nM; against Fatty acid synthase [4] it was 11 nM; with PC-3 it was 17 nM. Also, the solubility kinetic in series [3] came to 95 µM (≈ 38.7 µg/mL).
The corresponding values for `O=C(c1ccc(-c2ccc3ccccc3n2)cc1)N1CCN(C(=O)C2(O)CC2)CC1` are 79%, 32 nM, 101 nM, 2 nM and 71 µM (≈ 28.5 µg/mL).
The corresponding values for `O=C(c1ccc(-c2nc3ccc(Cl)cc3o2)cc1)N1CCN(C(=O)C2(O)CC2)CC1` are 92%, 97 nM, 104 nM, 29 nM and 7 µM (≈ 2.98 µg/mL).
As for `O=C(c1ccc(-c2ccccc2)cc1)N1CCN(C(=O)C2(O)CCC2)CC1`, the remaining at 0.5 h in series [1] came to 85%. Moreover, the IC50 on Fatty acid synthase [2] turned out to be 1800 nM.
`Cn1ncc2ccc(-c3ccc(C(=O)N4CCN(C(=O)C5(O)CC5)CC4)cc3)cc21`: the remaining at 0.5 h in series [1] came to 89%. For the same compound, the IC50 on Fatty acid synthase [2] worked out at 26 nM; in the series with PC-3 it was 12 nM. Moreover, the remaining at 1 h in [5] was 77%; in series [6], 75%. Also, the solubility kinetic in [3] is 79 µM (≈ 32 µg/mL). The AUC – broadly, the area under the concentration-time curve, a measure of exposure – in [7] is 9.8 µM·h.
Take `Cn1c(-c2ccc(C(=O)N3CCN(C(=O)C4(O)CC4)CC3)cc2)cc2ccccc21`: the remaining at 0.5 h in series [1] was 83%. Also, the results for the IC50 at Fatty acid synthase [2], at Fatty acid synthase [4] and in the series on PC-3 were 33 nM, 70 nM and 25 nM, respectively. In addition, the solubility kinetic in series [3] worked out at 0.3 µM (≈ 0.121 µg/mL).
As for `O=C(c1ccc(-c2ccc3cnccc3c2)cc1)N1CCN(C(=O)C2(O)CC2)CC1`, the remaining at 0.5 h in series [1] was determined as 45%. The IC50 at Fatty acid synthase [2] turned out to be 13 nM; on Fatty acid synthase [4] it was 11 nM; with PC-3, 13 nM. Further, the remaining at 1 h is 1% in series [5] and 0% in [6]. Moreover, the solubility kinetic in [3] was 77 µM (≈ 30.9 µg/mL). The same compound showed an AUC in series [7] of 0.1 µM·h.
As for `O=C(c1ccc(-c2ccccc2)cc1)N1CCN(C(=O)[C@H]2CCCO2)CC1`, the remaining at 0.5 h in [1] came to 100%. Also, the IC50 at Fatty acid synthase [2] was 1100 nM.
As for `O=C(c1ccc(-c2nc3ccc(F)cc3o2)cc1)N1CCN(C(=O)C2(O)CC2)CC1`, the bioavailability (commonly the share of a dose that reaches the circulation, judged against a reference dose that is usually intravenous) in series [8] came to 95%; in series [15], 84%. Moreover, the remaining at 0.5 h in [1] is 100%. The IC50 at Fatty acid synthase [2] was found to be 213 nM; at Fatty acid synthase [4], 90 nM; in the series on MV4-11 [19] it was 26 nM; in the series with PC-3, 47 nM. Besides, the Tmax (in general, the time from dosing to the highest level) in series [9] was 3 h; in series [14], 2 h. The results for the remaining at 1 h in series [5] and in series [6] were 97% and 83%, respectively. The AUC(0-t) (usually exposure summed from dosing to a finite time, without extrapolation to infinity) at 24 h in series [10] is 440 µM·h. Besides, in the series on MV4-11 [11], the inhibition in vivo at 50 mg/kg turned out to be 50%. Also, the Activity entry in series [12] was “Non-Toxic”. The inhibition in vivo at 25 mg/kg in the series on MV4-11 [13] is 32%. For the same compound, in the series on Mus musculus, the inhibition result is “Dose-dependent effect”. In addition, the solubility kinetic in series [3] turned out to be 39 µM (≈ 16 µg/mL). In addition, the Cmax (usually the maximum level reached in the sampled fluid or tissue) in [16] stood at 8.4 µM; in [18], 33 µM. The same compound gave an AUC(0-t) at 8 h in series [17] of 46 µM·h. In series [7], this compound had an AUC of 46 µM·h.
Regarding `O=C(c1ccc(-c2nc3cc(F)ccc3o2)cc1)N1CCN(C(=O)C2(O)CC2)CC1`, the remaining at 0.5 h in [1] was 93%. Further, the IC50 on Fatty acid synthase [2] was determined as 192 nM; against Fatty acid synthase [4], 61 nM; with PC-3 it was 52 nM. Further, the Activity result in series [12] is “Toxic”. Besides, the solubility kinetic in series [3] amounted to 30 µM (≈ 12.3 µg/mL).
In the case of `O=C(c1ccc(-c2ccccc2)cc1)N1CCN(C(=O)C2CCCC2)CC1`, at Fatty acid synthase [2], the concentration for half-maximal inhibition (IC50) is greater than 50000 nM.
As for `O=C(c1ccc(-c2ccc(Cl)cc2F)cc1)N1CCN(C(=O)C2(O)CC2)CC1`, the remaining at 0.5 h in [1] amounted to 92%. The IC50 at Fatty acid synthase [2] worked out at 110 nM; on Fatty acid synthase [4], 336 nM; in the series on PC-3, 146 nM. The remaining at 1 h was found to be 84% in series [5] and 70% in series [6]. In series [3], the solubility kinetic was found to be 33 µM (≈ 13.3 µg/mL). In [7], this compound had an AUC of 47.6 µM·h.
Regarding `O=C(c1ccc(-c2cnc3ccccc3c2)cc1)N1CCN(C(=O)C2(O)CC2)CC1`, the remaining at 0.5 h in series [1] turned out to be 86%. The IC50 on Fatty acid synthase [2] came to 10 nM; against Fatty acid synthase [4], 12 nM. Further, the solubility kinetic in [3] came to 82 µM (≈ 32.9 µg/mL).
As to `O=C(c1ccc(-c2ccccc2)cc1)N1CCN(C(=O)C2(O)CC2)CC1`, in series [1], the remaining at 0.5 h was 95%. Besides, on Fatty acid synthase [2], the IC50 amounted to 350 nM.
